Assays:
Type in all cases: functional
HL-60(TB) = assay: Growth inhibition of human HL-60(TB) cells at 10 uM after 96 hrs by MTT assay; parameters: scale not given: the % may be the effect or the level left
SF-539 = assay: Growth inhibition of human SF539 cells at 100 nM after 96 hrs by MTT assay; parameters: scale not given: the % may be the effect or the level left
NCI/ADR-RES = assay: Growth inhibition of human NCI/ADR-RES cells at 1 nM after 96 hrs by MTT assay; parameters: scale not given: the % may be the effect or the level left
HCT-116 [1] = assay: Growth inhibition of human HCT116 cells at 10 uM after 96 hrs by MTT assay; parameters: scale not given: the % may be the effect or the level left
ACHN [2] = assay: Growth inhibition of human ACHN cells at 1 nM after 96 hrs by MTT assay; parameters: scale not given: the % may be the effect or the level left
UACC-257 [3] = assay: Growth inhibition of human UACC257 cells at 10 nM after 96 hrs by MTT assay; parameters: scale not given: the % may be the effect or the level left
KM12 [4] = assay: Growth inhibition of human KM12 cells at 10 uM after 96 hrs by MTT assay; parameters: scale not given: the % may be the effect or the level left
KM12 [5] = assay: Growth inhibition of human KM12 cells at 100 nM after 96 hrs by MTT assay; parameters: scale not given: the % may be the effect or the level left
NCI-H522 = assay: Growth inhibition of human NCI-H522 cells at 10 uM after 96 hrs by MTT assay; parameters: scale not given: the % may be the effect or the level left
CAKI-1 = assay: Growth inhibition of human Caki1 cells at 10 nM after 96 hrs by MTT assay; parameters: scale not given: the % may be the effect or the level left
NCI-H460 [6] = assay: Growth inhibition of human NCI-H460 cells at 1 nM after 96 hrs by MTT assay; parameters: scale not given: the % may be the effect or the level left
TK-10 [7] = assay: Growth inhibition of human TK10 cells at 1 nM after 96 hrs by MTT assay; parameters: scale not given: the % may be the effect or the level left
HT-29 = assay: Growth inhibition of human HT-29 cells at 10 uM after 96 hrs by MTT assay; parameters: scale not given: the % may be the effect or the level left
HOP-62 = assay: Growth inhibition of human HOP62 cells after 96 hrs by MTT assay; details: HOP-62, 96 h
Outline: (§1)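 Run in the NCI 60 human tumour cell line panel as a five-dose assay. GI50 and LC50 were reported for each cell line.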

TK-10 [8] = assay: Growth inhibition of human TK10 cells at 10 nM after 96 hrs by MTT assay; parameters: scale not given: the % may be the effect or the level left
[9] = Growth inhibition of human Hs 578T cells at 1 nM after 96 hrs by MTT assay; parameters: scale not given: the % may be the effect or the level left
Malme-3M = assay: Growth inhibition of human MALME-3M cells at 100 nM after 96 hrs by MTT assay; parameters: scale not given: the % may be the effect or the level left
NCI-H322M [10] = assay: Growth inhibition of human NCI-H322M cells at 1 nM after 96 hrs by MTT assay; parameters: scale not given: the % may be the effect or the level left
MDA-MB-468 = assay: Growth inhibition of human MDA-MB-468 cells at 10 nM after 96 hrs by MTT assay; parameters: scale not given: the % may be the effect or the level left
SK-MEL-2 [11] = assay: Growth inhibition of human SK-MEL-2 cells at 1 nM after 96 hrs by MTT assay; parameters: scale not given: the % may be the effect or the level left
HOP-92 = assay: Growth inhibition of human HOP92 cells at 1 uM after 96 hrs by MTT assay; parameters: scale not given: the % may be the effect or the level left
786-0 = assay: Growth inhibition of human 786-0 cells at 100 nM after 96 hrs by MTT assay; parameters: scale not given: the % may be the effect or the level left
NCI-H460 [12] = assay: Growth inhibition of human NCI-H460 cells after 96 hrs by MTT assay; details: NCI-H460, 96 h; outline: as §1
[13] = Growth inhibition of human RPMI8266 cells at 1 nM after 96 hrs by MTT assay; parameters: scale not given: the % may be the effect or the level left
HCC 2998 = assay: Growth inhibition of human HCC2998 cells at 1 nM after 96 hrs by MTT assay; parameters: scale not given: the % may be the effect or the level left
U-251 = assay: Growth inhibition of human U251 cells at 10 uM after 96 hrs by MTT assay; parameters: scale not given: the % may be the effect or the level left
SK-OV-3 = assay: Growth inhibition of human SKOV3 cells at 1 nM after 96 hrs by MTT assay; parameters: scale not given: the % may be the effect or the level left
ACHN [14] = assay: Growth inhibition of human ACHN cells at 100 nM after 96 hrs by MTT assay; parameters: scale not given: the % may be the effect or the level left
OVCAR-4 = assay: Growth inhibition of human OVCAR4 cells at 10 nM after 96 hrs by MTT assay; parameters: scale not given: the % may be the effect or the level left
UACC-257 [15] = assay: Growth inhibition of human UACC257 cells at 10 uM after 96 hrs by MTT assay; parameters: scale not given: the % may be the effect or the level left
SNB-19 = assay: Growth inhibition of human SNB19 cells at 1 nM after 96 hrs by MTT assay; parameters: scale not given: the % may be the effect or the level left
UACC-62 = assay: Growth inhibition of human UACC62 cells at 10 uM after 96 hrs by MTT assay; parameters: scale not given: the % may be the effect or the level left
SK-MEL-28 = assay: Growth inhibition of human SK-MEL-28 cells at 10 nM after 96 hrs by MTT assay; parameters: scale not given: the % may be the effect or the level left
BT-549 = assay: Growth inhibition of human BT549 cells after 96 hrs by MTT assay; details: BT-549, 96 h
HCT-116 [16] = assay: Growth inhibition of human HCT116 cells after 96 hrs by MTT assay; details: HCT-116, 96 h; outline: as §1
SNB-75 [17] = assay: Growth inhibition of human SNB75 cells at 1 nM after 96 hrs by MTT assay; parameters: scale not given: the % may be the effect or the level left
SK-MEL-2 [18] = assay: Growth inhibition of human SK-MEL-2 cells after 96 hrs by MTT assay; details: SK-MEL-2, 96 h
Outline: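 Tested in the NCI 60-cell-line panel in five-dose format; GI50 and LC50 values reported for each cell line.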

LOX IMVI = assay: Growth inhibition of human LOXIMVI cells at 10 nM after 96 hrs by MTT assay; parameters: scale not given: the % may be the effect or the level left
UO-31 = assay: Growth inhibition of human UO31 cells at 1 nM after 96 hrs by MTT assay; parameters: scale not given: the % may be the effect or the level left
SNB-75 [19] = assay: Growth inhibition of human SNB75 cells at 10 nM after 96 hrs by MTT assay; parameters: scale not given: the % may be the effect or the level left
SF-268 = assay: Growth inhibition of human SF268 cells at 100 nM after 96 hrs by MTT assay; parameters: scale not given: the % may be the effect or the level left
PC-3 = assay: Growth inhibition of human PC3 cells at 1 uM after 96 hrs by MTT assay; parameters: scale not given: the % may be the effect or the level left
NCI-H322M [20] = assay: Growth inhibition of human NCI-H322M cells at 100 nM after 96 hrs by MTT assay; parameters: scale not given: the % may be the effect or the level left
[21] = read-out: LC50 (the source's name)
[22] = read-out: Log10GI50 (converted)
[23] = read-out: Log10LC50 (converted)

**Q.** For `C=C(C)[C@H]1CC=C(C)C2=CO[C@@H](c3ccccc3F)[C@@H]21`, which Activity (HL-60(TB)) is on record?
**A.** 44.43%

**Q.** And the Activity (SF-539)?
**A.** 84%

**Q.** What about the Activity (NCI/ADR-RES) of the same compound?
**A.** 105%

**Q.** What about the Activity (HCT-116 [1]) of the same compound?
**A.** 71.81%

**Q.** What about the Activity (ACHN [2]) of the same compound?
**A.** 96%

**Q.** What about the Activity (UACC-257 [3]) of the same compound?
**A.** 90%

**Q.** And the Activity (KM12 [4])?
**A.** 85.93%

**Q.** What about the Activity (KM12 [5]) of the same compound?
**A.** 90%

**Q.** And the Activity (NCI-H522)?
**A.** 58.36%

**Q.** And the Activity (CAKI-1)?
**A.** 93%

**Q.** What about the Activity (NCI-H460 [6]) of the same compound?
**A.** 97%

**Q.** What about the Activity (TK-10 [7]) of the same compound?
**A.** 84%

**Q.** And the Activity (HT-29)?
**A.** 89.53%

**Q.** What about the GI50 (HOP-62; read-out: GI50) of the same compound?
**A.** 10.1 µM

**Q.** What about the CC50 (HOP-62; [21]) of the same compound?
**A.** 46.8 µM

**Q.** And the GI50 (HOP-62; [22])?
**A.** 10.2 µM

**Q.** And the CC50 (HOP-62; [23])?
**A.** 46.8 µM

**Q.** What about the TGI (HOP-62; read-out: Log10TGI (converted)) of the same compound?
**A.** 21.9 µM

**Q.** What about the TGI (HOP-62; read-out: TGI) of the same compound?
**A.** 21.8 µM

**Q.** And the Activity (TK-10 [8])?
**A.** 84%

**Q.** What about the Activity [9] of the same compound?
**A.** 83%

**Q.** What about the Activity (Malme-3M) of the same compound?
**A.** 74%

**Q.** What about the Activity (NCI-H322M [10]) of the same compound?
**A.** 95%

**Q.** What about the Activity (MDA-MB-468) of the same compound?
**A.** 79%

**Q.** And the Activity (SK-MEL-2 [11])?
**A.** 88%

**Q.** And the Activity (HOP-92)?
**A.** -14%

**Q.** And the Activity (786-0)?
**A.** 89%

**Q.** What about the GI50 (NCI-H460 [12]; read-out: GI50) of the same compound?
**A.** 4.24 µM

**Q.** What about the CC50 (NCI-H460 [12]; [21]) of the same compound?
**A.** 43.4 µM

**Q.** And the GI50 (NCI-H460 [12]; [22])?
**A.** 4.27 µM

**Q.** And the CC50 (NCI-H460 [12]; [23])?
**A.** 43.7 µM

**Q.** What about the TGI (NCI-H460 [12]; read-out: Log10TGI (converted)) of the same compound?
**A.** 17.4 µM

**Q.** And the TGI (NCI-H460 [12]; read-out: TGI)?
**A.** 17.5 µM

**Q.** What about the Activity [13] of the same compound?
**A.** 78%

**Q.** What about the Activity (HCC 2998) of the same compound?
**A.** 86%

**Q.** And the Activity (U-251)?
**A.** 97.35%

**Q.** What about the Activity (SK-OV-3) of the same compound?
**A.** 98%

**Q.** What about the Activity (ACHN [14]) of the same compound?
**A.** 97%

**Q.** What about the Activity (OVCAR-4) of the same compound?
**A.** 86%

**Q.** What about the Activity (UACC-257 [15]) of the same compound?
**A.** 76.82%

**Q.** What about the Activity (SNB-19) of the same compound?
**A.** 94%

**Q.** What about the Activity (UACC-62) of the same compound?
**A.** 54.63%

**Q.** And the Activity (SK-MEL-28)?
**A.** 93%

**Q.** And the GI50 (BT-549; read-out: GI50)?
**A.** 1.72 µM

**Q.** What about the CC50 (BT-549; [21]) of the same compound?
**A.** 34 µM

**Q.** And the GI50 (BT-549; [22])?
**A.** 1.7 µM

**Q.** And the CC50 (BT-549; [23])?
**A.** 33.9 µM

**Q.** What about the TGI (BT-549; read-out: Log10TGI (converted)) of the same compound?
**A.** 8.32 µM

**Q.** What about the TGI (BT-549; read-out: TGI) of the same compound?
**A.** 8.37 µM

**Q.** What about the GI50 (HCT-116 [16]; read-out: GI50) of the same compound?
**A.** 3 µM

**Q.** And the CC50 (HCT-116 [16]; [21])?
**A.** 36.9 µM

**Q.** And the GI50 (HCT-116 [16]; [22])?
**A.** 3.02 µM

**Q.** And the CC50 (HCT-116 [16]; [23])?
**A.** 37.2 µM

**Q.** And the TGI (HCT-116 [16]; read-out: Log10TGI (converted))?
**A.** 13.5 µM

**Q.** What about the TGI (HCT-116 [16]; read-out: TGI) of the same compound?
**A.** 13.6 µM

**Q.** What about the Activity (SNB-75 [17]) of the same compound?
**A.** 85%

**Q.** What about the GI50 (SK-MEL-2 [18]; read-out: GI50) of the same compound?
**A.** 3.74 µM

**Q.** And the CC50 (SK-MEL-2 [18]; [21])?
**A.** 55.2 µM

**Q.** What about the GI50 (SK-MEL-2 [18]; [22]) of the same compound?
**A.** 3.72 µM

**Q.** And the CC50 (SK-MEL-2 [18]; [23])?
**A.** 55 µM

**Q.** And the TGI (SK-MEL-2 [18]; read-out: Log10TGI (converted))?
**A.** 19.1 µM

**Q.** What about the TGI (SK-MEL-2 [18]; read-out: TGI) of the same compound?
**A.** 19.2 µM

**Q.** What about the Activity (LOX IMVI) of the same compound?
**A.** 91%

**Q.** What about the Activity (UO-31) of the same compound?
**A.** 89%

**Q.** What about the Activity (SNB-75 [19]) of the same compound?
**A.** 81%

**Q.** And the Activity (SF-268)?
**A.** 87%

**Q.** And the Activity (PC-3)?
**A.** 20%

**Q.** And the Activity (NCI-H322M [20])?
**A.** 79%
